Measured values collected from several papers.
Target: BDNF/NT-3 growth factors receptor (NTRK2, Homo sapiens, UniProt Q16620)

SMILES	test	setting	inhibition [%]
CCCS(=O)(=O)Nc1ccc(F)c(C(=O)c2c[nH]c3ncc(-c4ccc(Cl)cc4)cc23)c1F	enzyme activity, inhibitor	1 µM	< 10
CNC(=O)c1cc2c(Oc3ccc(NC(=O)C4(C(=O)Nc5ccc(F)cc5)CC4)cc3)ccnc2cc1OC	enzyme activity, inhibitor, radiometric	1 µM	100
COc1cc2ncnc(Nc3ccc(Oc4ccccc4)cc3C)c2cc1OC	enzyme activity, inhibitor	1 µM	11
CC/C(=N\NC(=O)NCc1cccc(O)c1)c1ccc(O)c(C)c1O	enzyme activity, inhibitor	0.1 µM	2.2
O=C(Nc1cccc(Cl)c1)Nc1cccc(C(=O)Nc2ccc3[nH]ncc3c2)c1	enzyme activity, inhibitor, FRET	1 µM	20.2
COc1cc2ncnc(Nc3ccc(Oc4ccccc4)c(C)c3C)c2cc1OC	enzyme activity, inhibitor	1 µM	-3
O=C(Nc1ccc(OC(F)(F)F)cc1)Nc1cccc(C(=O)Nc2ccc3[nH]ncc3c2)c1	enzyme activity, inhibitor, FRET	1 µM	14.5
CNC(=O)c1cc(Oc2ccc(NC(=O)Nc3ccc(Cl)c(C(F)(F)F)c3)cc2)ccn1	cell-free assay	0.3 µM	14
CN1CC(Oc2cnc(C#N)cc2-c2ccn3nc(NC(=O)C4CC4)cc3c2)C1	enzyme activity, inhibitor	1 µM	4
O=C(Nc1ccc(Cl)cc1)Nc1cccc(C(=O)Nc2ccc3[nH]ncc3c2)c1	enzyme activity, inhibitor, FRET	1 µM	18.8
